Here are results for two compounds from ChEMBL document CHEMBL1137665, “Antistaphylococcal activity of CG400549, a new experimental FabI inhibitor, compared with that of other agents” (2007).

Molecules are shown by their SMILES. ≈ marks a conversion by molar mass, not a printed value.

Assay [1] relates to Staphylococcus aureus. Nature of the assay: Antimicrobial activity against vancomycin-intermediate Staphylococcus aureus 504 after 50 passages by multi-step resistance selection technique. It counts as functional. Put shortly: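 Multistep selection: S. aureus strains (MSSA and MRSA, including VISA and VRSA) were passaged serially once daily in subinhibitory concentrations of each antimicrobial. Mutant and parent identities were confirmed by pulsed-field gel electrophoresis at the end of the study. Mutant MIC stability was checked after 10 daily subcultures on antibiotic-free media.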

Assay [2] relates to Staphylococcus aureus. As to the kind of experiment: Antimicrobial activity against methicillin-resistant Staphylococcus aureus 547 after 14 passages by multi-step resistance selection technique. The class given is functional. The method in brief: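 Multistep selection by daily serial passage of each strain in subinhibitory drug concentrations for the stated number of passages. Mutant MIC was then determined. Identity of mutants and parents was confirmed by pulsed-field gel electrophoresis.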

As a reminder, the MIC is the smallest concentration in the dilution series that meets the test's criterion for growth inhibition. A lower MIC goes with inhibition by little substance. `CCCCCCCCCC(=O)N[C@@H](Cc1c[nH]c2ccccc12)C(=O)N[C@H](CC(N)=O)C(=O)N[C@@H](CC(=O)O)C(=O)N[C@@H]1C(=O)NCC(=O)N[C@@H](CCCN)C(=O)N[C@@H](CC(=O)O)C(=O)N[C@H](C)C(=O)N[C@@H](CC(=O)O)C(=O)NCC(=O)N[C@H](CO)C(=O)N[C@@H]([C@H](C)CC(=O)O)C(=O)N[C@@H](CC(=O)c2ccccc2N)C(=O)O[C@@H]1C` came in with an MIC in assay [1] of 16 µg/mL (≈ 9.87 µM).

Take `Cc1c(N)cccc1Cn1ccc(OCCc2cccs2)cc1=O` [CG-400549]: the minimal inhibitory concentration (MIC) in assay [2] worked out at 32 µg/mL (≈ 94 µM).
